Measurements from ChEMBL document CHEMBL3351639, “Fluorinated analogues of marsanidine, a highly α2-AR/imidazoline I1 binding site-selective hypotensive agent. Synthesis and biological activities” (Eur J Med Chem, 2014).

What was measured:
Rattus norvegicus [1] = assay: Cardiovascular activity in anesthetized Wistar rat assessed as time required for maximal reduction in heart rate at 0.1 mg/kg, iv measured during 60 mins post dose; type: functional
Method in brief: (§1)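 Male Wistar rats (200–290 g) anaesthetized with thiopental 70 mg/kg i.p., maintained at 30 µg/kg/min; body temperature 36–37 °C. Carotid catheter recorded MAP and HR; jugular catheter for infusion. After 40 min of saline/thiopental infusion (1.2 ml/h), 0.1 mg/kg given as i.v. bolus (time 0). Signals sampled at 100 Hz. Maximal change from time 0 over 60 min, and its time, recorded. Saline vehicle control; n = 4–5.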

[2] = Displacement of […] from imidazoline I2 receptor in Sprague-Dawley rat kidney membranes after 45 mins by liquid scintillation counting; type: cell membranes, Membrane
Rattus norvegicus [3] = assay: Hypotensive activity in anesthetized Wistar rat assessed as maximal reduction in mean arterial blood pressure at 0.1 mg/kg, iv measured during 60 mins post dose; type: functional; method in brief: as §1
Nischarin = Nischarin (Rattus norvegicus, UniProt Q4G017); assay: Displacement of […] from imidazoline I1 receptor in Sprague-Dawley rat kidney membranes after 45 mins by liquid scintillation counting; type: cell membranes, Membrane
Nischarin, sequence (Q4G017 whole entry): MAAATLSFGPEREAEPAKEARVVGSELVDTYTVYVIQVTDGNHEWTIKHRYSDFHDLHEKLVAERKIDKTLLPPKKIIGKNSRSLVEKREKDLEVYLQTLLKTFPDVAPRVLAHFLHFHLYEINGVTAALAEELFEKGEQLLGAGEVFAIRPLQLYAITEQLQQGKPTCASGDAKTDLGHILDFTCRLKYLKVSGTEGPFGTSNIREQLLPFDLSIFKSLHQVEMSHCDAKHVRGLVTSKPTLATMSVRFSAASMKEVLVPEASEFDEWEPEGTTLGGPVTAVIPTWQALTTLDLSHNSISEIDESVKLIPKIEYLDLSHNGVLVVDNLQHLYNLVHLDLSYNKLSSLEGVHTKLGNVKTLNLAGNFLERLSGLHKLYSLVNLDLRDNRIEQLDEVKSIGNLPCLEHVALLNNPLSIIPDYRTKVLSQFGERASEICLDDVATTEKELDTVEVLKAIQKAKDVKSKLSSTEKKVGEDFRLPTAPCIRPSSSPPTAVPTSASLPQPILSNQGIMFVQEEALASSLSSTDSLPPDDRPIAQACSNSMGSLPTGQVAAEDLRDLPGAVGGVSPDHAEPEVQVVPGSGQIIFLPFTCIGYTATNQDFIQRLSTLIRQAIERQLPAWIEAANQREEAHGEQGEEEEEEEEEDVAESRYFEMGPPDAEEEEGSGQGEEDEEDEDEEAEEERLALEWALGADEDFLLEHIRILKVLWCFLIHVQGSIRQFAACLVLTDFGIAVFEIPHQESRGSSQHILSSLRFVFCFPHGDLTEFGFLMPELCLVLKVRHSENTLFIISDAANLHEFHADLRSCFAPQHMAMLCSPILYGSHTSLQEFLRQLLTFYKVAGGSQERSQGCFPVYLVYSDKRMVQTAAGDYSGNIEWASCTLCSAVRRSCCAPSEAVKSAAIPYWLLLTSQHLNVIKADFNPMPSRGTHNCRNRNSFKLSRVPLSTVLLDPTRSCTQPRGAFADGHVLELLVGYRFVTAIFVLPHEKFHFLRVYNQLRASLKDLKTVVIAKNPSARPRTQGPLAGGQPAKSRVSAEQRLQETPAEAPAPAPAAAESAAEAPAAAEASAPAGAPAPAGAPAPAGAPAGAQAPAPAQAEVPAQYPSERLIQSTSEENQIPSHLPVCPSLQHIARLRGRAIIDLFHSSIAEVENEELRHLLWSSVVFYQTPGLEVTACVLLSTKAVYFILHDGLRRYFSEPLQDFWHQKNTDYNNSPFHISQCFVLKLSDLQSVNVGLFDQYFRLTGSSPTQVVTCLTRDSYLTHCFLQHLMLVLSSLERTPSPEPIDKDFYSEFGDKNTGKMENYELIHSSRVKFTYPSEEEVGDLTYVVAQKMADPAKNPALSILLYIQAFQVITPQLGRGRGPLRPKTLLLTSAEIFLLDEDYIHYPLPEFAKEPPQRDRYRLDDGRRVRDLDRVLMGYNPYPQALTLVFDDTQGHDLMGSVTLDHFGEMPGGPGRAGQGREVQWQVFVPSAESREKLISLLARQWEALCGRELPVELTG

Rattus norvegicus [4] = assay: Hypertensive activity in anesthetized Wistar rat assessed as maximal increase in mean arterial blood pressure at 0.1 mg/kg, iv measured during 60 mins post dose; type: organism-based; set-up: dose 0.1 mg/kg, route intravenous; conditions: in vivo, 1 h; method in brief: as §1
[5] = biological target: T1, Adrenergic receptor alpha-2 (Rattus norvegicus, UniProt P22086+P19328+P22909); assay: Displacement of [3H]RX821002 from alpha2-adrenoceptor in Sprague-Dawley rat brain membranes after 45 mins by liquid scintillation counting; type: cell membranes, Membrane
T1 sequence (P22086 whole entry): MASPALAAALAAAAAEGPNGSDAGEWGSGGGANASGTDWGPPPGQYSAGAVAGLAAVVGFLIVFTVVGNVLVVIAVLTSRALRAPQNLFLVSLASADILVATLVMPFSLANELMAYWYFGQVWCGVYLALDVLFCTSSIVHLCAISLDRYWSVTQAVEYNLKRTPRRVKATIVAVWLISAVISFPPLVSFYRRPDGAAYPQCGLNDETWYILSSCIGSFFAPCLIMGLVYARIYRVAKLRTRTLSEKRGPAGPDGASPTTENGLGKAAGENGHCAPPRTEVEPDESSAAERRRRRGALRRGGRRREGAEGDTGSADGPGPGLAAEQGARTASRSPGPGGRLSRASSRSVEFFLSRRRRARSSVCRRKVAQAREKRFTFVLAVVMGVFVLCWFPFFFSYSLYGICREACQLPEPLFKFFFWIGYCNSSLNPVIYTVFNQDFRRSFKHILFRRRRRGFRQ
T1 sequence (P19328 whole entry): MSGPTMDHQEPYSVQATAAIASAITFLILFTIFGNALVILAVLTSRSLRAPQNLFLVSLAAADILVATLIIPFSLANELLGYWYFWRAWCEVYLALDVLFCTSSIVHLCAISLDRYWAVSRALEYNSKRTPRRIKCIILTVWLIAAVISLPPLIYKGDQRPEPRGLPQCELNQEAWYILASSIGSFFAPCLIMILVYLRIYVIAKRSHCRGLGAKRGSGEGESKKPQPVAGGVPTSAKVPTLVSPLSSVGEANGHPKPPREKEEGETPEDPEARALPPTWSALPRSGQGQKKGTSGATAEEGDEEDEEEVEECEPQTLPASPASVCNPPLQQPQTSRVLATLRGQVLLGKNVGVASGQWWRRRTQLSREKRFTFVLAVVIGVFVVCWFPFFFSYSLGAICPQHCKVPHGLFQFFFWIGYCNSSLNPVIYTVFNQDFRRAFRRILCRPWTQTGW
T1 sequence (P22909 whole entry): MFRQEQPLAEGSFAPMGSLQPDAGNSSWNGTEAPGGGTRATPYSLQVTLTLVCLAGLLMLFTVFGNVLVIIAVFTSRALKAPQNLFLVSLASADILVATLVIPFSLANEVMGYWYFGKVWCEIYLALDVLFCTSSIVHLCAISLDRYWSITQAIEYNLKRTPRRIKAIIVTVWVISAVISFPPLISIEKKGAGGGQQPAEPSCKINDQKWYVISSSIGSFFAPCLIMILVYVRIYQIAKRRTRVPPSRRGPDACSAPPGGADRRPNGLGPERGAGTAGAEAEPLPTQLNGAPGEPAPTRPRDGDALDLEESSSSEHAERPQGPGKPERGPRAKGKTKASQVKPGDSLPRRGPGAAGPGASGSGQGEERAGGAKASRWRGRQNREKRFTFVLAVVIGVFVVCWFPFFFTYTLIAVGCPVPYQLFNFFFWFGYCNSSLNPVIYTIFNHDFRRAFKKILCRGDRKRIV
Method in brief: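 Crude P2 membranes from brains of male Sprague-Dawley rats (250–280 g), 0.2–0.3 mg protein. Radioligand 1 nM [3H]RX821002 (α2) or [3H]prazosin (α1); 11 concentrations of compound, 0.1 nM–100 µM. Non-specific binding: 10 µM rauwolscine (α2) or 10 µM phenylephrine (α1). Triplicate incubation, RT, 45 min. PEI-soaked glass-fibre filtration, then scintillation counting. Ki by Cheng-Prusoff; 3–4 experiments, or one for low-affinity compounds.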

Rattus norvegicus [6] = assay: Hypertensive activity in anesthetized Wistar rat assessed as time required for maximal increase in mean arterial blood pressure at 0.1 mg/kg, iv measured during 60 mins post dose; type: organism-based; set-up: dose 0.1 mg/kg, route intravenous; conditions: in vivo, 1 h; method in brief: as §1
Rattus norvegicus [7] = assay: Cardiovascular activity in anesthetized Wistar rat assessed as maximal reduction in heart rate at 0.1 mg/kg, iv measured during 60 mins post dose; type: functional; method in brief: as §1
Rattus norvegicus [8] = assay: Hypotensive activity in anesthetized Wistar rat assessed as time required for maximal reduction in mean arterial blood pressure at 0.1 mg/kg, iv; type: functional; method in brief: as §1

Row | Compound | Time (Rattus norvegicus [1]) [min] | Ki [2] [nM] | Activity (Rattus norvegicus [3]) [mmHg] | IC50 (Nischarin) [nM] | Activity (Rattus norvegicus [4]) [mmHg] | Ki [5] [nM] | Time (Rattus norvegicus [6]) [min] | Activity (Rattus norvegicus [7]) [bpm] | Time (Rattus norvegicus [8]) [min]
1 | Fc1cccc2cnn(N=C3NCCN3)c12 | 10 | 349000 | 59.4 | 7740 | 21.1 | 30.97 | 4 | 128 | 33
2 | Fc1ccc2c(cnn2N=C2NCCN2)c1 | 5 | 5700 | 8.6 | 91.6 | 14.6 | 64.33 | 2 | 61 | 11
3 | Fc1ccc2cnn(CC3=NCCN3)c2c1 | 5 | 8.19 | 12.7 | 33500 | 23.6 | 29.73 | 4 | 52 | 36
4 | Fc1ccc2cnn(N=C3NCCN3)c2c1 | 2 | 22000 | 36 | 20700 | 24.8 | 26.2 | 3 | 118 | 35
5 | Fc1ccc2c(cnn2CC2=NCCN2)c1 | 38 | 10.4 | 7.2 | 2420 | 0.8 | 32.17 | 2 | 12 | 40
